A selection: hits, their analogues and other compounds. The true share with any hit is near 2.3%.
MT1-MMP act inh – blockers of MT1-MMP proenzyme processing, primary screen, HT1080 RFP-PRO-GFP cells, GFP/RFP fluorescence; Matrix metalloproteinase-14 (Homo sapiens), P50281; GFP/RFP ratio fluorescence, overnight; percent of plate control window, DMSO zero; GFP/RFP ratio change, % at 20 µM; 360,000 tested, 0.061% active; AID 651647, 2012;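 active = GFP/RFP ratio change of at least 30% with cell ATP level not reduced by more than half and red fluorescence within 50% of control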
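Material – HT1080 RFP-PRO-GFP cells · Control set – DMSO wells and RFP-L50D-GFP cells · Incubation – overnight cell settling, then overnight compound exposure, 37 °C, 5% CO2 · Compound dosing – single-point 20 µM compound, 1% DMSO · Read-out – GFP/RFP fluorescence ratio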
MPTP inh – mitochondrial permeability transition pore inhibitors, primary screen, biochemical, isolated mouse mitochondria, absorbance. Ca2+ swelling absorbance, 30 min. inhibition, % at 10 µM. 360,000 tested, 1.4% active. AID 602449, 2012;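 active = inhibition of 50% or more, scaled per plate between neutral and stimulator controls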
SKN-1 block – suppressors of acrylamide-induced Pgst-4::GFP reporter in worms, primary screen, SKN-1 inhibitor project, whole organism, uHTS, GFP/RFP fluorescence ratio, strain VP596; C. elegans VP596 Pgst-4::GFP/RFP ratio, 24 h; 360,000 tested, 0.49% active; inhibition, % at 21.8 µM;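 active = interference check ratio from 0.5 to 1.5 plus GFP to RFP signal ratio inhibition reaching or exceeding a fixed threshold, cut at about 30% in these data, passing the limit was not always enough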
ATG4B inh – ATG4B protease inhibitors, primary screen, biochemical, fluorescence, uHTS; ATG4B cleavage of LC3-PLA2, NBD-HPC fluorescence, 1 h; inhibition, % at 8.33 µM; Cysteine protease ATG4B (Homo sapiens), Q9Y4P1; 340,000 tested, 0.51% active; in the data active = inhibition above about 40%
Target sequence (Q9Y4P1 whole entry, looked up): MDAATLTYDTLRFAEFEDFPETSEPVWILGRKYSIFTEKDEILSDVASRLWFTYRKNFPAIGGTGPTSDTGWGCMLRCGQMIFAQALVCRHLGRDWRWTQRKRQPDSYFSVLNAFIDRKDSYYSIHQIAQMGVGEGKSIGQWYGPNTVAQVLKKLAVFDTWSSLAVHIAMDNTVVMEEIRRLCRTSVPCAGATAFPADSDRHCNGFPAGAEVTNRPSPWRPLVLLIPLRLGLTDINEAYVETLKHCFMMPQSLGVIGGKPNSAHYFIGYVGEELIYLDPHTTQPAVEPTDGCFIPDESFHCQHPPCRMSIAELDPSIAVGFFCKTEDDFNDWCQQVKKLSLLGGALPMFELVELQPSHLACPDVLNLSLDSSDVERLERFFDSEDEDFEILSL
Each line names hits and unclear results; the compound was inactive in the other large screens; ! = not active in a repeat.

CCCCn1c(N)c(N(CCC(C)C)C(=O)CSc2nc3ccccc3s2)c(=O)[nH]c1=O	none (no result: ATG4B inh)
CNc1cccc2c1C(=O)c1ccccc1C2=O	SKN-1 block 45.1
CCOC(=O)C1(C)CCN1C(=O)c1ccccc1Br (stereo not drawn)	none (no result: ATG4B inh)
COc1ccc(NC(=S)NC(NC(=O)CCl)C(Cl)(Cl)Cl)c([N+](=O)[O-])c1 (stereo not drawn)	none
N#CC(C#N)=C(N)/C(C#N)=C/c1cc(O)c(O)c(O)c1	SKN-1 block 92.9
CCN1C(=S)SC(=O)C1=C1C=C(C)OC(C)=C1	SKN-1 block 44
O=C(Nc1nccs1)c1ccc(-c2ccc(Cl)cc2)o1	SKN-1 block 41.0
CCc1nnc(NC(=O)CC(C)c2ccccc2)s1 (stereo not drawn)	SKN-1 block 36
C(=C\c1nc(-c2ccncc2)no1)/c1ccccc1	SKN-1 block 79.3
CCOC(=O)C(Oc1ccc2c(-c3ccc(OC)cc3)cc(=O)oc2c1C)c1ccccc1 (stereo not drawn)	SKN-1 block 35.8
CCC(C)(C)C(=O)Nc1ncc(S(=O)(=O)c2ccc([N+](=O)[O-])cc2)s1	SKN-1 block 36
COc1ccccc1NC(=O)CN1CCN(CC(=O)Nc2ccc(Cl)c(C(F)(F)F)c2)CC1	none
Cc1c(Cl)cccc1NC(=O)CC1NCCNC1=O (stereo not drawn)	SKN-1 block 38
COC(=O)C1=C(N)Oc2cc(C)n(CC3CCCO3)c(=O)c2C1c1ccc(Cl)c(Cl)c1 (stereo not drawn)	SKN-1 block 33
O=C(Nc1cccc(Oc2ccccc2)c1)C1Cc2c(-c3ccc4c(c3)OCO4)ccnc2O1 (stereo not drawn)	SKN-1 block 36 (no result: ATG4B inh)
Cc1ccc(-c2nnc(-c3cccs3)o2)cc1	SKN-1 block 36
CCNC(=O)/C(=C\c1ccccc1)NC(=O)/C=C/c1ccccc1	none
Cc1ccccc1CNC(=O)c1ccc2sc([C@H]3C[C@H](O)[C@@H](CO)O3)nc2c1	SKN-1 block 39 (no result: ATG4B inh)
O=C(COC(=O)c1ccc(Cl)nc1)Nc1ccc2ccccc2c1	SKN-1 block 47.1
COc1cccc(C(=O)NCCS(=O)(=O)N2CC(C)CC(C)C2)c1 (stereo not drawn)	none
Fc1cc(Cl)cc2ccc(-c3ccccc3)nc12	SKN-1 block 36 (no result: ATG4B inh)
O=C1C(NS(=O)(=O)c2cccs2)=C(N2CCN(c3cccc(C(F)(F)F)c3)CC2)C(=O)c2ccccc21	ATG4B inh 64
COc1ccc(C2CC(c3ccccc3)=NN2S(=O)(=O)c2ccc(C)cc2)c(OC)c1 (stereo not drawn)	SKN-1 block 52
O=[N+]([O-])c1ccc(NCCNc2ccc([N+](=O)[O-])cc2)cc1	none
O=C(COc1ncnc2c(Cl)cc(Cl)cc12)N1CCCCC1	SKN-1 block 30
Nc1c(C(=O)c2ccccc2)oc2ccccc12	none
CC(O)CC(=O)O (stereo not drawn)	SKN-1 block 41
CCN(CC)C(=O)C1CCCN(C(=O)c2cc(COc3ccc4ncccc4c3)on2)C1 (stereo not drawn)	none
Cc1cccn2c(=O)c(/C=C3\SC(=S)NC3=O)c(NCCCN3CCOCC3)nc12	SKN-1 block 52
COC(=O)C1=C(N)Oc2cc(C)n(C)c(=O)c2C1c1ccc(Cl)c(Cl)c1 (stereo not drawn)	none
CC1CCCCC1NC(=O)c1cccc(NC2=NC3CS(=O)(=O)CC3S2)c1 (stereo not drawn)	none
O=C1CN(C(=O)COc2c(F)c(F)cc(F)c2F)c2ccccc2N1	none
CCOc1cccc(CN2CCCC(C(=O)Nc3cccc(-n4cccn4)c3)C2)c1 (stereo not drawn)	none
CSc1ccc(S(=O)(=O)N2CCC(C(=O)Nc3ccccc3C(F)(F)F)CC2)cc1	SKN-1 block 42
N#Cc1cncc(C#Cc2ccccc2)c1	SKN-1 block 61
Cc1ccc(C(=O)NCCc2ccncc2)cc1	none
Cc1cccc(NC(=O)CN(CC2CCCO2)C(=O)c2oc3ccccc3c2C)c1C (stereo not drawn)	none
COc1ccccc1C(=O)NCCC(=O)N1CCN(S(=O)(=O)c2ccccc2C(F)(F)F)CC1	none
Cc1ccc2c(c1)N(C(=O)CCC(=O)N1CCC(C(N)=O)CC1)CCO2	none
Cn1nc(C(=O)N2CCN(S(=O)(=O)c3ccccc3)CC2)c2ccccc2c1=O	SKN-1 block 38
C=Cc1c(C)c2cc3[nH]c(cc4nc(cc5nc(cc1[nH]2)C(C)=C5CCC(=O)O)C(CCC(=O)O)=C4C)c(C)c3C=C	ATG4B inh 48.2!
O=C(O)CNS(=O)(=O)c1ccc2c(c1)C(=O)c1cc(S(=O)(=O)NCC(=O)O)ccc1-2	SKN-1 block 29.3
CCCS(=O)(=O)N1CCC(C(=O)NCc2cccnc2)CC1	SKN-1 block 52
O=C(Cn1c(COc2ccccc2)nc2ccccc21)Nc1cc(Cl)ccc1Cl	none
Cc1ccccc1C1=NC(C(F)(F)F)(C(F)(F)F)c2c(n(C)c(=O)n(C)c2=O)N1	none
c1csc(CSc2nc3ccccc3s2)c1	SKN-1 block 78
Cc1cccc(/N=C/c2c(O)n(Cc3ccc4c(c3)OCO4)c(=O)c3ccccc23)n1	none
Cc1cc2cc(CNC(=O)CCC(=O)O)ccc2n1C	SKN-1 block 38
COc1ccc(-c2cn(CCCOCc3ccccc3)nn2)cc1	none
COc1ccc(C(C(=O)NC2CCCCC2)N(Cc2cccs2)C(=O)Cc2c[nH]c3ccccc23)cc1 (stereo not drawn)	SKN-1 block 39.5
Clc1ccc(-c2nc(CSc3ccccn3)cs2)cc1	SKN-1 block 58 (no result: ATG4B inh)
CC1(OC(=O)C2CCCC2)C(=O)C=C2C=C3CCCCN3C=C2C1=O (stereo not drawn)	none
O=C(NC1CCN(C(=S)Nc2ccc(Cl)cc2)CC1)c1ccco1	SKN-1 block 47
O=C(CSc1nc(-c2ccccc2)cs1)Nc1ccccc1[N+](=O)[O-]	none
C(=N/n1c2ccccc2c2ccccc21)/c1ccco1	SKN-1 block 51
COc1cccc(NC(=S)NCc2ccc(F)cc2)c1	none
COC(=O)[C@@]12C[C@@H](CC(=O)NCc3cccc4ccccc34)C(=O)N(Cc3ccco3)C1=CCC(C)(C)C2	none (no result: ATG4B inh)
O=C(Nc1nccs1)c1ccc(-c2ccc(F)cc2)o1	SKN-1 block 52.0
O=C(COc1ccc2c(-c3ccccc3)cc(=O)oc2c1)NCc1ccccn1	none
CC1CCN(C(=O)COC(=O)c2cc(Cl)c3c(c2)OCO3)CC1	none
Cc1cc2cc(CNC(=O)Nc3cccc(Cl)c3)ccc2n1C	none
O=C(NC1CCCC1)C1C(c2ccc(C(F)(F)F)cc2)=Nc2ccccc2N1C(=O)c1ccco1 (stereo not drawn)	SKN-1 block 41 (no result: ATG4B inh)
COCCCn1c(=O)c2ccccc2n(Cc2cccc(C)c2)c1=O	SKN-1 block 40
CC(C)N(C(=O)Cn1cc(S(=O)(=O)CC(=O)NCc2ccc(F)cc2)c2ccccc21)C(C)C	none
O=C(CSc1nc2ccccc2c2nc3ccccc3n12)NCc1ccco1	SKN-1 block 47.8
O=C(Nc1ccccc1OC(F)F)c1ccc(S(=O)(=O)N2CCCC2)cc1	none
CC(C)C(=O)NCCc1nc(-c2ccccc2Cl)no1	SKN-1 block 36
Cc1cccn2c(=O)c(C=Nc3ccccc3)c(NCc3ccco3)nc12	SKN-1 block 41
Cc1ccc(Nc2nc(CSc3nnc(-c4cccs4)o3)cs2)cc1	SKN-1 block 35
COc1cccc(-n2cc(CN(C)Cc3nc(Cc4cccc(F)c4)no3)cn2)c1	none
CCCN(CC1CC1)C(=O)CSc1ncnc2sccc12	none
Clc1ccc(-n2nnc(-c3nccs3)n2)cc1Cl	SKN-1 block 61

Bioassay records as filed in PubChem BioAssay.
